Assay results pooled from the literature.
Target: Phosphatidylinositol 4-kinase beta (PI4KB, Homo sapiens, UniProt Q9UBF8)

CNCc1ccccc1-c1csc([C@@H](C)Nc2nc(C)nc3cc(OC)c(OC)cc23)c1 — remaining binding (cell-free assay; competition with immobilised ligand; 1 µM): 82%
CN(C)c1ncc(F)c(-c2cnn3ncccc23)n1 — remaining binding (binding; 1 µM): 100%
O=C(c1ccc(Nc2nccc(-c3cc4ccccc4s3)n2)cc1)N1CCC(N2CCCC2)CC1 — remaining binding (binding; competition with immobilised ligand; 1 µM): 58%
COCCOc1nc(-c2ccc(Cl)nc2)nc2c1CN(C(=O)c1ncn3ccccc13)CC2 — remaining binding (cell-free assay; competition with immobilised ligand; 0.1 µM): 100%
C=CC(=O)N1CCC(C(=O)NCC(=O)N2CCN(c3nc(-c4cnc(N)nc4C(F)F)nc(N4CCOCC4)n3)CC2)CC1 — remaining binding (binding; competition with immobilised ligand; 1 µM): 100%
O=C(c1ccc(Nc2ncc(Cl)c(-c3cc4ccccc4s3)n2)cc1)N1CCC(N2CCCC2)CC1 — remaining binding (binding; competition with immobilised ligand; 1 µM): 76%
C[C@H]1CCN(c2nccc(-c3cnn4ncccc34)n2)C1 — remaining binding (binding; 1 µM): 19%
CSc1cccnc1N1CCN(Cc2nc3ccccc3[nH]2)CC1 — remaining binding (cell-free assay; competition with immobilised ligand; 1 µM): 73%
F[C@@H]1CCN(c2nccc(-c3cnn4ncccc34)n2)C1 — remaining binding (binding; 1 µM): 89%
O=C(NCC1CCOCC1)c1n[nH]cc1NC(=O)c1c(F)cccc1F — remaining binding (binding; competition with immobilised ligand; 1 µM): 92%
Nc1c(C(=O)NCc2ccc(C(=O)NCCCC3CCCCC3)cc2)cnn1-c1ccccc1 — remaining binding (cell-free assay; competition with immobilised ligand; 0.1 µM): 100%
CN(c1nccc(-c2cnn3ncccc23)n1)C1CC1 — remaining binding (binding; 1 µM): 100%
CC(C)CC(=O)N1CCc2nc(-c3ccc(Br)cc3)nc(N(C)Cc3ccccc3)c2C1 — remaining binding (cell-free assay; competition with immobilised ligand; 0.1 µM): 100%
COc1cnc(Nc2cccc(S(N)(=O)=O)c2)nc1N1CCN(c2ccccc2)C(=O)C1 — remaining binding (binding; competition with immobilised ligand; 1 µM): 13%
FC(F)(F)Oc1cccc(-c2cnc3ccc(-c4ccncc4)nn23)c1 — remaining binding (binding; competition with immobilised ligand; 5 µM): 0.05%
O=C(N1CCS(=O)(=O)CC1)N1C[C@H](c2ccc(OC(F)(F)F)cc2)C[C@H](c2nc(C3CC3)no2)C1 — remaining binding (cell-free assay; competition with immobilised ligand; 1 µM): 100%
COc1ccnn2ncc(-c3ccnc(N(C)C)n3)c12 — remaining binding (binding; 1 µM): 65%
FC(F)(F)c1ccc2c(c1)nc(-c1cccnc1)n2C1CC1 — remaining binding (cell-free assay; competition with immobilised ligand; 1 µM): 94%
CN(CCCC(F)(F)F)c1nccc(-c2cnn3ncccc23)n1 — remaining binding (binding; 1 µM): 100%
Cc1cnc(Nc2ccc(C(=O)N3CCC(N4CCCC4)CC3)cc2)nc1-c1cc2ccccc2s1 — remaining binding (binding; competition with immobilised ligand; 1 µM): 77%
N[C@@H]1CCN(c2nccc(-c3cnn4ncccc34)n2)C1 — remaining binding (binding; 1 µM): 80%
C[C@@H](c1ccc(-n2cnc3c(N)ncnc32)cc1)N1CCc2nn(C)c(Cc3ccccc3)c2C1=O — remaining binding (binding; competition with immobilised ligand; 0.1 µM): 42%
